According to PMC3074353 (Biochemistry, 2011):
Like-named read-outs stand apart in the source and are kept apart here.

Columns and labels:
[1] = target: T1, PTP1B (amino acids 1–321) (Homo sapiens, UniProt P18031); assay: PTP activity assay with synthetic pY peptides as substrates, PTP1B; format: biochemical
T1 sequence (P18031 1-321): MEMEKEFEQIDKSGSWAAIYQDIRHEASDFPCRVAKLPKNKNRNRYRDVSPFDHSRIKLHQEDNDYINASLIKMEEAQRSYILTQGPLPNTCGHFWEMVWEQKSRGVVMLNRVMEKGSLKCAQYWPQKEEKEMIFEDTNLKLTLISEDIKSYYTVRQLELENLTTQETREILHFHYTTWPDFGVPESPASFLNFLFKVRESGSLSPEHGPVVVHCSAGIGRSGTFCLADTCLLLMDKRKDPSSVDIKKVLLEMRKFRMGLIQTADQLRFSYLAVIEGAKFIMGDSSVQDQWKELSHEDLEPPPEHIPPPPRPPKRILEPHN
Method in brief: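 PTP1B catalytic fragment (residues 1–321) expressed in E. coli, quantified by Bradford against BSA. For alanine-scan peptides, kinetic constants came from fitting progress curves to the integrated Michaelis–Menten equation.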

[2] = target: T2, RPTPα (amino acids 224–802) (Homo sapiens, UniProt P18433); assay: PTP activity assay with synthetic pY peptides as substrates, RPTPα; format: biochemical; details: for Km: same buffer pH 7.4, mean ± SD, three or more independent experiments; for kcat/KM: same buffer pH 7.4, three or more independent experiments
[3] = target: T1, PTP1B (amino acids 1–321); details: ref [36], cited from earlier work
[4] = test system: catalytic domain of SHP-1 [SHP-1(ΔSH2)]; assay: PTP activity assay with synthetic pY peptides as substrates, SHP-1; format: biochemical; details: for Km / kcat/KM: same buffer pH 7.4, three or more independent experiments; for Km: mean ± SD
[5] = target: T2, RPTPα (amino acids 224–802); details: literature value, ref [20]; cited from earlier work
[6] = test system: catalytic domain of SHP-2 [SHP-2(ΔSH2)]; assay: PTP activity assay with synthetic pY peptides as substrates, SHP-2; format: biochemical; details: for Km / kcat/KM: same buffer pH 7.4, three or more independent experiments; for Km: mean ± SD

catalytic domain of SHP-1 [SHP-1(ΔSH2)], sequence (P29350 244-515 limits assumed, stated change not applied): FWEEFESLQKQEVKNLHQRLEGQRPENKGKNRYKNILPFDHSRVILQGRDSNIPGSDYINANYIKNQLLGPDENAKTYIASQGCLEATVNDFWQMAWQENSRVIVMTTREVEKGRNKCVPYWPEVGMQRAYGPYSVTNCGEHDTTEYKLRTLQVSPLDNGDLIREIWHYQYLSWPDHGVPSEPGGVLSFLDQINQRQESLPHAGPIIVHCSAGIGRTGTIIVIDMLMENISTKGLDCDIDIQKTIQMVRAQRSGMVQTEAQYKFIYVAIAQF

| Compound | Km ([4]; SHP-1) | kcat/KM ([4]; SHP-1) | Km ([6]; SHP-2) | kcat/KM ([6]; SHP-2) | further results |
| --- | --- | --- | --- | --- | --- |
| Ac-RTLAApYAAAA-NH2 | – | – | – | – | kcat/KM value [1]: 510000 M⁻¹ s⁻¹ |
| Ac-AAAAApYRHRR-NH2 | – | – | – | – | kcat/KM value [1]: > 10^5 M^−1 s^−1; Km [2]: 2600 ± 200 µM; kcat/KM [2]: 12000 M⁻¹ s⁻¹ |
| Ac-RTLAApYEEVH-NH2 | – | – | – | – | kcat/KM value [1]: 840000 M⁻¹ s⁻¹ |
| Ac-AAAAApYEEVH-NH2 | – | – | – | – | kcat/KM [2]: 39000 M⁻¹ s⁻¹ |
| Ac-AAAApYAAAA-NH2 | – | – | – | – | kcat/KM ([3]; literature value): 1.3 ^b μM^−1 s^−1; kcat/KM value [3]: 1.3e+06 M⁻¹ s⁻¹ |
| Ac-ApYpYWTApYAA-NH2 | – | – | – | – | kcat/KM value [1]: 1.51e+07 M⁻¹ s⁻¹ |
| AYTEpYTpYAA | 9.1 ± 1 µM | 1.9e+06 M⁻¹ s⁻¹ | – | – | – |
| LIEDNEpYTARQGA | – | – | – | – | Km [5]: 770 ± 20 µM; kcat [5]: 8.3 ± 0.2 s⁻¹; kcat/KM [5]: 11000 M⁻¹ s⁻¹ |
| Ac-WDEDFpYDWEF-NH2 | 3.2 ± 0.3 µM | 2.3e+07 M⁻¹ s⁻¹ | 6.3 ± 0.4 µM | 6.8e+06 M⁻¹ s⁻¹ | increase of activity relative to peptide 6 (Ac-WDEDFpYSASA-NH2) ([6]; SHP-2, C-terminal SASA replaced by acidic motif DWEF): 6.2 fold; kcat/KM value ([4]; SHP-1): 2.3e+07 M⁻¹ s⁻¹ |
| ADEDFpYAA | – | – | 34 ± 2 µM | 820000 M⁻¹ s⁻¹ | – |
| Ac-RTLAApYRFQK-NH2 | – | – | – | – | kcat/KM value [1]: 220000 M⁻¹ s⁻¹ |
| DFEDFpYAA | – | – | 23 ± 2 µM | 1.6e+06 M⁻¹ s⁻¹ | – |
| Ac-WDEDFpYSASA-NH2 | 53 ± 10 µM | 700000 M⁻¹ s⁻¹ | 46 ± 10 µM | 1.1e+06 M⁻¹ s⁻¹ | increase of kcat/KM relative to Ac-SASASpYSASA-NH2 ([6]; SHP-2): 61 fold; higher activity of SHP-2 than of SHP-1 (kcat/KM ratio) ([6]; SHP-2 versus SHP-1): 1.6 fold; increase of kcat/KM relative to Ac-SASASpYSASA-NH2 ([4]; SHP-1): 54 fold; kcat/KM [2]: 69000 M⁻¹ s⁻¹ |
| Ac-AKFEDTpYAA-NH2 | 58 ± 13 µM | 340000 M⁻¹ s⁻¹ | – | – | – |
| O=[N+]([O-])c1ccc(OP(=O)(O)O)cc1 [pNPP, reference compound] | – | – | – | – | Km [2]: 2700 ± 300 µM; kcat/KM [2]: 190 M⁻¹ s⁻¹ |
| WDEDFpYRWKF | 150 ± 15 µM | 280000 M⁻¹ s⁻¹ | 210 ± 35 µM | 340000 M⁻¹ s⁻¹ | – |
| Ac-EIFDFpYAA-NH2 | 27 ± 4 µM | 1.2e+06 M⁻¹ s⁻¹ | 54 ± 6 µM | 480000 M⁻¹ s⁻¹ | – |
| Ac-FYDIDpYAA-NH2 | 28 ± 2 µM | 2.4e+06 M⁻¹ s⁻¹ | 66 ± 13 µM | 750000 M⁻¹ s⁻¹ | – |

| Compound | Km ([4]; SHP-1) | kcat/KM ([4]; SHP-1) | Km ([6]; SHP-2) | kcat/KM ([6]; SHP-2) | further results |
| --- | --- | --- | --- | --- | --- |
| Ac-ARKRIpYAA-NH2 | – | – | – | – | kcat/KM value [1]: > 10^5 M^−1 s^−1; Km [2]: 490 ± 30 µM; kcat/KM [2]: 80000 M⁻¹ s⁻¹ |
| Ac-WAGDDpYAA-NH2 | 45 ± 5 µM | 1.3e+06 M⁻¹ s⁻¹ | 68 ± 15 µM | 530000 M⁻¹ s⁻¹ | higher reactivity to SHP-1 than to SHP-2 (kcat/KM ratio) ([4]; SHP-1 versus SHP-2): 2.5 fold |
| Ac-FDIDIpYAA-NH2 | 13 ± 1 µM | 2.5e+06 M⁻¹ s⁻¹ | 39 ± 5 µM | 770000 M⁻¹ s⁻¹ | – |
| O=P(O)(O)Oc1ccccc1 [Phenyl phosphate, reference compound] | – | – | – | – | kcat/KM [2]: 20 M⁻¹ s⁻¹ |
| DAEDFpYAA | – | – | 28 ± 3 µM | 1.1e+06 M⁻¹ s⁻¹ | – |
| Ac-RRISTpYAA-NH2 | – | – | – | – | kcat/KM value [1]: > 10^5 M^−1 s^−1; Km [2]: 1200 ± 100 µM; kcat/KM [2]: 41000 M⁻¹ s⁻¹ |
| Ac-WDEDFpYAA-NH2 | – | – | 43 ± 2 µM | 1.1e+06 M⁻¹ s⁻¹ | – |
| TSTEPQpYQPGENL | – | – | – | – | Km [5]: 1160 ± 140 µM; kcat [5]: 8.9 ± 0.5 s⁻¹; kcat/KM [5]: 7700 M⁻¹ s⁻¹ |
| Ac-SASASpYSASA-NH2 | 1990 ± 420 µM | 13000 M⁻¹ s⁻¹ | 2300 ± 400 µM | 18000 M⁻¹ s⁻¹ | Km [2]: 530 ± 150 µM; kcat/KM [2]: 43000 M⁻¹ s⁻¹ |
| Ac-ASSDDpYAA-NH2 | – | – | – | – | kcat/KM [2]: 13000 M⁻¹ s⁻¹ |
| WRKRFpYDWEF | 780 ± 640 µM | 2200 M⁻¹ s⁻¹ | 560 ± 140 µM | 2300 M⁻¹ s⁻¹ | – |
| EADTApYAA | – | – | – | – | Km [2]: 1400 ± 100 µM; kcat/KM [2]: 19000 M⁻¹ s⁻¹ |
| Ac-DWEDFpYAA-NH2 | – | – | 17 ± 2 µM | 1.7e+06 M⁻¹ s⁻¹ | – |
| FDEDFpYAA | – | – | 31 ± 6 µM | 1e+06 M⁻¹ s⁻¹ | – |
| TATEPQpYQPGENL | – | – | – | – | Km [5]: 1070 ± 30 µM; kcat [5]: 9.7 ± 0.2 s⁻¹; kcat/KM [5]: 9100 M⁻¹ s⁻¹ |
| Ac-SASASpYDWEF-NH2 | 48 ± 9 µM | 250000 M⁻¹ s⁻¹ | 180 ± 7 µM | 190000 M⁻¹ s⁻¹ | increase of kcat/KM relative to Ac-SASASpYSASA-NH2 ([6]; SHP-2): 10 fold; increase of kcat/KM relative to Ac-SASASpYSASA-NH2 ([4]; SHP-1): 19 fold |
| Ac-AVWEFpYpYAA-NH2 | 7.5 ± 2 µM | 3.3e+06 M⁻¹ s⁻¹ | – | – | – |
